Screening data as filed in PubChem BioAssay.
HTR2A ag: mouse HTR2A agonism via beta-arrestin recruitment | P35363 | CHO-K1 mHTR2A beta-arrestin complementation, luminescence; percent of 30 µM serotonin response | activation, % at 7.6 µM | 360,000 tested, 0.66% active;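 active = activation above a run cutoff, the mean activation of all tested compounds plus 3 SD, cut at about 14% in these data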;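 also: 0% = plate median of compound wells and 100% = 30 µM serotonin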
AHR activator: activators of human aryl hydrocarbon receptor | P35869 | AHR-responsive luciferase reporter cells, luminescence | activation, % at 5 µM | 320,000 tested, 2.5% active; in the data active = activation above about 47%;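 also: 0% = vehicle wells and 100% = reference agonist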
MC4R barr agon: agonists of human melanocortin 4 receptor (MC4R) beta-arrestin. U2OS MC4R beta-arrestin complementation, luminescence; percent of melanotan II response, DMSO zero. activation, % at 8.9 µM. 360,000 tested, 0.98% active. AID 540308;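 active = activation above a per-plate cutoff, the mean activation of sample wells on that plate plus 3 SD, cut at about 8% in these data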
Target sequence (P32245 whole entry, looked up): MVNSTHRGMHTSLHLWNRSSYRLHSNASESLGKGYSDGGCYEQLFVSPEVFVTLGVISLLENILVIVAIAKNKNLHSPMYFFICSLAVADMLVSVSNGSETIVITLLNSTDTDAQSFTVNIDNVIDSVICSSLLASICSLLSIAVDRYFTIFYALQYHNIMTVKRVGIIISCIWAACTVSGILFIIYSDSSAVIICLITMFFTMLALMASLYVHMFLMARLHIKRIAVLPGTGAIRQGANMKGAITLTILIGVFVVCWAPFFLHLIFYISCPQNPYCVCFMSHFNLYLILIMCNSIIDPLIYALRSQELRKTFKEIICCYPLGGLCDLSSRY
GAA850 FXN act: increases GAA850 frataxin promoter reporter activity. activation, % at 6 µM. 360,000 tested, 0.56% active. HEK293 lucGAA850 FXN promoter luciferase reporter, 24 h; percent of 10 µM SAHA response;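 active = activation above the average of all compounds screened plus 3 SD, cutoff fixed separately per campaign, cut at about 7.5% in these data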;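 also: 0% = DMSO wells and 100% = 10 µM SAHA wells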
MC4R antagonist: antagonists of human melanocortin 4 receptor (MC4R); P32245; MC4R-expressing cells, MTII-stimulated cAMP, LANCE TR-FRET; inhibition, % at 6.5 µM; 360,000 tested, 0.48% active; AID 540295;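 active = inhibition above its plate's cutoff, the mean of tested wells on that plate plus 3 SD, cut at about 29% in these data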;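 also: 0% = Melanotan II alone and 100% = Melanotan II plus saturating MCL0020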
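Test system: U2OS cells stably expressing human melanocortin 4 receptor (MC4R); also added: Melanotan II challenge; compound: 6.5 µM single dose; timing: 30-min compound preincubation, 1-h Melanotan II challenge, 1-h detection, room temperature; signal: Eu-cAMP/anti-cAMP TR-FRET, emission 671 nm; repeats: one well per compound, no replicates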
AHR act confirm: human AHR activation, confirmation; 2,300 tested, 87% active; AID 2845; human cells, AHR-responsive luciferase reporter, luminescence; activation, % at 9 µM; shares compounds with AHR activator; in the data active = activation above about 49%;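 also: HepG2 hepatoma cells carrying a DRE-driven firefly luciferase reporter; 0% = vehicle wells and 100% = reference agonist wells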
PXR act counter: counter-screen for AHR activators: human PXR activators; shares compounds with AHR activator; cell-based PXR reporter, luciferase luminescence; activation, % at 11.6 µM; 2,300 tested, 88% active; AID 434939; in the data active = activation above about 11%;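 also: human hepatoma DPX-2 cells expressing full-length human PXR; 0% = DMSO and 100% = reference agonist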
* marks the source's active call; other numbers are inactive results. Most compounds without a hit are left out; they make up all but 4.7% or so of the library.

What do the screens show for `c1cn(CCCNc2ncnc3sc4c(c23)CCC4)cn1`?
HTR2A ag: 9; AHR activator: 128*; MC4R barr agon: -2; GAA850 FXN act: 0; MC4R antagonist: -4; AHR act confirm: 92*; PXR act counter: 18*

What do the screens show for `C/C(=N/NC(=O)c1ccc(O)cc1)c1cccc([N+](=O)[O-])c1`?
HTR2A ag: 1; AHR activator: 2; MC4R barr agon: 2; GAA850 FXN act: 1; MC4R antagonist: 10

How did CCOC(=O)N1CCC(NC(=O)c2cccn3c(=O)c4cc(Br)ccc4nc23)CC1 do in these assays?
HTR2A ag: 4; AHR activator: 90*; MC4R barr agon: 1; GAA850 FXN act: 2; MC4R antagonist: 21; AHR act confirm: 111*; PXR act counter: 18*

How did COc1ccc(-c2[nH]ncc2/C=N\NS(=O)(=O)c2ccccc2)cc1OC do in these assays?
HTR2A ag: -3; AHR activator: 92*; MC4R barr agon: -2; GAA850 FXN act: 2; MC4R antagonist: 12; AHR act confirm: 33; PXR act counter: 24*

What do the screens show for `Cc1cccc(C)c1C(O)c1ncc(-c2ccccc2Cl)[nH]1` (centres undefined)?
HTR2A ag: -9; MC4R barr agon: -2; GAA850 FXN act: 1; MC4R antagonist: 1

What do the screens show for `COc1ccc(N2C(=O)N3[C@H](c4ccc(Br)cc4)[C@@H]4C(=O)N(C(C)(C)C)C(=O)[C@@H]4[C@]3(Cc3ccccc3)C2=O)cc1`?
HTR2A ag: -5; AHR activator: -2; MC4R barr agon: -2; GAA850 FXN act: -1; MC4R antagonist: 3

Results for O=C(COC(=O)c1ccc(OC(F)F)cc1)NCCC1=CCCCC1 ?
HTR2A ag: 4; AHR activator: 1; MC4R barr agon: -3; GAA850 FXN act: 1; MC4R antagonist: -4

How did CCOC(=O)CNC(=O)CSc1nc(-c2ccc(OC)cc2)ns1 do in these assays?
HTR2A ag: -1; AHR activator: -2; MC4R barr agon: 1; GAA850 FXN act: 2; MC4R antagonist: 7

What do the screens show for `Cc1nc2nc(-c3cccnc3)nn2c(C)c1Cl`?
HTR2A ag: 0; AHR activator: 98*; MC4R barr agon: 2; GAA850 FXN act: 3; MC4R antagonist: 5; AHR act confirm: 112*; PXR act counter: 29*

Results for CCCCNC(=O)c1nc(-c2cccnc2OC)oc1-c1ccc(Cl)cc1 ?
HTR2A ag: -5

How did O=C(CSc1nc2c([nH]c3ccccc32)c(=O)n1-c1ccccc1F)NCC1CCCO1 (centres undefined) do in these assays?
HTR2A ag: -24; AHR activator: 96*; MC4R barr agon: -9; GAA850 FXN act: -2; MC4R antagonist: -1; AHR act confirm: 98*; PXR act counter: 112*

What do the screens show for `O=C(CN(c1ccccc1Cl)S(=O)(=O)c1ccccc1)NCc1ccccc1`?
HTR2A ag: 0; MC4R barr agon: -1; GAA850 FXN act: 1; MC4R antagonist: 4

How did Cc1cc(=O)oc2cc(OCCc3ccccc3)ccc12 do in these assays?
HTR2A ag: -4; AHR activator: 81*; MC4R barr agon: 0; GAA850 FXN act: 0; MC4R antagonist: -11; AHR act confirm: 140*; PXR act counter: 21*

What do the screens show for `COc1ccc(Nc2nc(-c3ccc(OC)cc3)c(CCC(=O)O)s2)cc1`?
HTR2A ag: 1; AHR activator: 2; MC4R barr agon: 4; GAA850 FXN act: 4; MC4R antagonist: 3

What do the screens show for `N#Cc1nc(-c2ccc(F)cc2)oc1NCCCn1ccnc1`?
AHR activator: 106*; AHR act confirm: 97*; PXR act counter: 30*

What do the screens show for `COc1ccc(C)cc1NC(=O)C(OC(=O)CNC(=O)c1ccc(Oc2ccccc2)cc1)c1ccccc1` (centres undefined)?
HTR2A ag: 3; AHR activator: 95*; MC4R barr agon: -1; GAA850 FXN act: 2; MC4R antagonist: 9; AHR act confirm: 71*; PXR act counter: 20*

Results for O=c1c2ccccc2[nH]c(=S)n1CCC1=CCCCC1 ?
HTR2A ag: 1; AHR activator: 113*; MC4R barr agon: -1; GAA850 FXN act: 5; MC4R antagonist: -3; AHR act confirm: 125*; PXR act counter: 24*

How did Cc1ccc2c(c1)N(CC(=O)N1CCCCC1)C(=O)C(C)O2 (centres undefined) do in these assays?
HTR2A ag: -5; AHR activator: -1; MC4R barr agon: 1; GAA850 FXN act: -2; MC4R antagonist: 15

How did NS(=O)(=O)c1ccc(N/N=C/C=C/c2ccccc2[N+](=O)[O-])cc1 do in these assays?
HTR2A ag: 3; AHR activator: 82*; MC4R barr agon: -1; GAA850 FXN act: 3; MC4R antagonist: 7; AHR act confirm: 6; PXR act counter: 25*

What do the screens show for `C=CCOc1ccc(C=CC(=O)c2c(O)c(OC)c(OC)c(OC)c2OC)cc1`?
HTR2A ag: 1; MC4R barr agon: 0; GAA850 FXN act: 3; MC4R antagonist: 15

What do the screens show for `Cc1c(-c2ccc(Br)cc2)nc2ccccn12`?
HTR2A ag: -1; AHR activator: 165*; MC4R barr agon: -1; GAA850 FXN act: 7; MC4R antagonist: 3; AHR act confirm: 172*; PXR act counter: 15*

Results for COc1ccc(N2CCN(C(=O)C(=O)c3cn(CC(=O)N4CCCC4)c4ccccc34)CC2)cc1 ?
HTR2A ag: -2; MC4R barr agon: -1; GAA850 FXN act: -1; MC4R antagonist: 5

What do the screens show for `COCCCNC(=O)c1sc2ncnc(N3CCc4ccccc4C3)c2c1C`?
HTR2A ag: -3; AHR activator: 100*; MC4R barr agon: -1; GAA850 FXN act: -1; MC4R antagonist: 9; AHR act confirm: 82*; PXR act counter: 20*

Results for CCCc1cc(=O)oc2cc(C)cc(OCC(=O)Nc3cccnc3)c12 ?
HTR2A ag: -5; AHR activator: 116*; MC4R barr agon: 0; GAA850 FXN act: -4; MC4R antagonist: -18; AHR act confirm: 82*; PXR act counter: 26*

Results for COC(=O)[C@]12CCCCC=C1N(Cc1ccc3c(c1)OCO3)C(=O)[C@H](CC(=O)N1CCSCC1)C2 ?
HTR2A ag: 5

Results for CN1CCN(C(=O)C(=O)c2cn(CC(=O)N3CCOCC3)c3ccccc23)CC1 ?
HTR2A ag: 1; MC4R barr agon: -3; GAA850 FXN act: 1; MC4R antagonist: 3

How did CC(C)Sc1nnc(NC(=O)c2ccc3c(c2)OCO3)s1 do in these assays?
HTR2A ag: 3; AHR activator: 110*; MC4R barr agon: 1; GAA850 FXN act: 4; MC4R antagonist: -2; AHR act confirm: 47; PXR act counter: 27*

How did Cc1cccc(-c2sc(Nc3ccccc3)n[n+]2-c2ccccc2)c1 do in these assays?
HTR2A ag: 1; AHR activator: 108*; MC4R barr agon: 0; GAA850 FXN act: 0; MC4R antagonist: 12; AHR act confirm: 50*; PXR act counter: 132*
